The record followed here is ChEMBL document CHEMBL3769383, “Cefsulodin Inspired Potent and Selective Inhibitors of mPTPB, a Virulent Phosphatase from Mycobacterium tuberculosis” (ACS Med Chem Lett, 2015).

Test [1] can be described thus: Inhibition of Mycobacterium tuberculosis PTPB expressed in Escherichia coli BL21/DE3 cells using pNPP as substrate after 5 mins by spectrophotometry.
Test [2] has as its system BL21-DE3. In words: Potency index, ratio of SPAA IC50 to compound IC50 for Mycobacterium tuberculosis PTPB expressed in Escherichia coli BL21/DE3 cells.
A short description of test [3]: Inhibition of Mycobacterium tuberculosis PTPB.
In test [4] the test system is BL21-DE3. In words: Inhibition of Mycobacterium tuberculosis PTPB expressed in Escherichia coli BL21/DE3 cells using pNPP as substrate at 200 uM after 5 mins by spectrophotometry. Summed up: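 Single-point screen: the test compound is present at 200 μM in the assay (a compound concentration, not a substrate level). The read-out is phosphatase-catalysed hydrolysis of para-nitrophenyl phosphate.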

Test [5] can be described thus: Reversible competitive inhibition of Mycobacterium tuberculosis PTPB expressed in Escherichia coli BL21/DE3 cells using pNPP as substrate after 5 mins.

The source made the active and inactive calls. The rule behind the calls is not given here.

As a reminder, the IC50 is the midpoint of a concentration-inhibition curve. Low readings indicate higher potency, high ones lower potency. As a reminder, the Ki is the equilibrium dissociation constant of an inhibitor or competing ligand from its target.

Compound `O=C(NCCc1ccc(Cl)cc1Cl)C(c1ccccc1)S(=O)(=O)O` (racemic) yielded an IC50 in test [1] of 0.29 µM. The same measure, in the same setting: then `O=C(Nc1cccc2ccccc12)C(c1ccccc1)S(=O)(=O)O` (racemic), with 0.72 µM. On to `CCCNC(=O)C(c1ccccc1)S(=O)(=O)O` (racemic), for which the Ratio IC50 in the test on BL21-DE3 [2] came out at 11. The compound also displayed a 50% inhibitory concentration (IC50) in test [1] of 16 µM. Consider `O=C(Nc1ccc(-c2ccccc2)cc1)C(c1ccccc1)S(=O)(=O)O` (racemic), for which the IC50 in test [1] amounted to 0.196 µM. Regarding `NC(=O)c1cc[n+](CC2=C(C(=O)O)N3C(=O)[C@@H](NC(=O)[C@@H](c4ccccc4)S(=O)(=O)[O-])[C@H]3SC2)cc1` [CEFSULODIN SODIUM], half-maximal inhibition in test [3] (IC50) required 16 µM. Regarding `O=C(NC1CC1)C(c1ccccc1)S(=O)(=O)O` (racemic), the Ratio IC50 in the test with BL21-DE3 [2] came out at 32. The 50% inhibitory concentration (IC50) in test [1] turned out to be 5.6 µM. For `CC(=O)OCC1=C(C(=O)O)N2C(=O)[C@@H](N)[C@H]2SC1`, in the test on BL21-DE3 [4], the inhibition result was “inactive”. As to `O=C(C(c1ccccc1)S(=O)(=O)O)N1CCCCC1` (racemic), the Ratio IC50 in the test on BL21-DE3 [2] was 180. The compound also displayed an IC50 in test [1] of 0.95 µM.

In test [5], `NC(=O)C(c1ccccc1)S(=O)(=O)O` (configuration not stated) yielded an inhibitory constant (Ki) of 73.4 µM. Moreover, it took 180 µM to reach half-maximal inhibition in test [1] (IC50).

Regarding `O=C(Nc1ccccc1)C(c1ccccc1)S(=O)(=O)O` (racemic), the Ratio IC50 with BL21-DE3 [2] came out at 180. Also, the half-inhibitory concentration (IC50) in test [1] is 1 µM. In test [1], `O=C(C(c1ccccc1)S(=O)(=O)O)N1CCC(Cc2ccccc2)CC1` (racemic) yielded an IC50 of 0.04 µM. For `NC(=O)c1ccncc1`, in the test on BL21-DE3 [4], the inhibition result was “inactive”.
